Assay results reported in article PMC6335142 (Korean Journal for Food Science of Animal Resources, 2018).
Marks after values point to notes of the source that are not given here. Where no end group is shown, it is not given here.

Experiments:
[1] = Oxygen radical absorbance capacity; format: biochemical
Outline: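 Sample or trolox standard mixed with 80 nM fluorescein and held 15 min at 37℃, then 150 mM AAPH added. Fluorescence (ex 480, em 520 nm) recorded every minute at 37℃. Net AUC was converted through a trolox regression and reported as μmol trolox equivalent. RP-HPLC fractions (C18, 0–40% acetonitrile in 0.1% TFA, 215 nm) were lyophilized and taken up in 75 mM phosphate buffer. Values given as means and SEM with Tukey test.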

HCT116 cells = assay: MTT cell viability / proliferation assay in HCT116 cells; format: cell-based, human; conditions: 24 h
Outline: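 HCT116 cells grown in RPMI1640 with 10% FBS and 1% antibiotics at 37℃, 5% CO2, then seeded at 2×10^4 cells/well and left 24 h. Peptide added at 0–250 μg/mL for 24 h. MTT was added to a final 0.5 mg/mL for 4 h, and the formazan was dissolved in DMSO and read at 540 nm. Data given as means and SEM, with GLM ANOVA and Tukey test, p<0.05.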

[2] = system: ERK, JNK and p38 MAP kinase; assay: Western blot of MAP kinase; format: cell-based, human; conditions: 24 h, HCT116 cells
Outline: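 HCT116 cells seeded at 2×10^5 cells/well, incubated overnight at 37℃, then given peptide at varying concentrations for 24 h. Cells washed in dPBS and lysed on ice in pH 8.0 NaCl/Tris/NP40 buffer with protease inhibitors. 15 μg protein run on 10% SDS-PAGE and blotted to PVDF, blocked in 5% BSA. Blots probed overnight at 4℃ with total and phospho ERK, JNK, p38 and β-actin antibodies (1:200), then HRP secondary. Detection by ECL chemiluminescence.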

Sequence: CCCCSVQK (cysteine pairing not given here) [P3]
- ORAC value of RP-HPLC fraction ([1]; each 2-mL fraction lyophilized and re-dissolved in 0.5 mL 75 mM phosphate buffer): 94.21 μmol of TE
- ORAC ([1]; fluorescein 80 nM, AAPH 150 mM, 37℃, trolox standard, means, SEM 4.662): 202.66^a µM TE/g of dry matter
- Growth of HCT116 cells (HCT116 cells; 0–250 μg/mL): inhibited the growth of HCT116 cells in a dose-dependent manner
- Inhibition of HCT116 cell proliferation (HCT116 cells; 250 μg/mL): 25.24%
- Inhibition of HCT116 cells (as printed in results text) (HCT116 cells; 250 μg/mL, vs control): 74.76%
- p38 phosphorylation ([2]; 0, 50, 100 and 250 μg/mL): significantly phosphorylated by P3 with dose dependent
- ERK phosphorylation ([2]; 50 μg/mL): activated
- JNK phosphorylation ([2]; 100 and 250 μg/mL): significantly activated
